Measurements: PMC4201343 (ACS Chemical Biology, 2014)
Changes are numbered by the printed parent chain. “Also recorded” adds a separate entry of the source.

Key:
HCV NS3h [1] = target: T1, HCV NS3h (Hepatitis C virus genotype 1b, UniProt Q9WMX2); experiment: FP-based binding assay, NS3h displacement from Cy5-dT15 DNA; parameters: species or system hepatitis C virus genotype 1b (con1); conditions: for NS3h (% I): percent inhibition of NS3h binding to Cy5-dT15: 100 μM of each compound, 100 µM
T1 sequence (Q9WMX2 1190-1657 limits assumed): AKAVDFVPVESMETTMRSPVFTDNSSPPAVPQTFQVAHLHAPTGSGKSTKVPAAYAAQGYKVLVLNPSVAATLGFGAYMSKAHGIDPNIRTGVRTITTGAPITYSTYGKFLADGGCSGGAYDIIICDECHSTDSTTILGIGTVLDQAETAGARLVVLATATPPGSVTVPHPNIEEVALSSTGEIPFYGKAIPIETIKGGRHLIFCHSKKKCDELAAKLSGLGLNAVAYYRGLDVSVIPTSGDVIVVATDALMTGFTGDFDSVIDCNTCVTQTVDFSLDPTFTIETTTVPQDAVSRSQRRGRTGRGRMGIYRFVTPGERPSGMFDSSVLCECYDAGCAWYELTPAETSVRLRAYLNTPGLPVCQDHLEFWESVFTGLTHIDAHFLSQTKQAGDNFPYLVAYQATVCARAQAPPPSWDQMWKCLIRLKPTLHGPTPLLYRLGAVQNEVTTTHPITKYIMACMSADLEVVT
Procedure, shortened: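 Fluorescence polarization with Cy5-dT15 and NS3h: excitation 635 nm; parallel and perpendicular emission read at 667 nm; G-factor taken from probe-only wells. % inhibition normalized to DMSO-only (negative) and 200 nM dT20 or 100 μM primuline (positive) controls. Single-point tests at 100 μM. IC50 is the concentration displacing 50% of NS3h from DNA. Reversibility: 10 μM NS3h preincubated 1 h with test compound, then diluted 100–100 000-fold into Cy5-dT15 and compared with untreated controls.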

HCV NS3h [2] = target: T1, HCV NS3h; experiment: FP-based binding assay, NS3h displacement from Cy5-rU15 RNA; parameters: species or system hepatitis C virus genotype 1b (con1); conditions: IC50 RNA (Cy5-rU15–NS3h complex, RNA:NS3h binding), Figures 1C and 7B titration
Procedure, shortened: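 Con1 NS3h bound to 5′-Cy5-labelled rU15 RNA was titrated with test compound. Polarisation was read with excitation 635 nm and emission 667 nm, G-factor from probe-only wells. Values were normalised to DMSO and positive controls and fit to a concentration–response equation (n = 3). IC50 is the concentration reducing complex polarisation by 50%.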

E. coli SSB = E. coli SSB (Escherichia coli, UniProt P0AGE0); experiment: FP-based binding assay with SSB in place of NS3h
Procedure, shortened: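 Fluorescence polarisation assay with E. coli SSB in place of NS3h, using Cy5-dT15 (or Cy5-rU15 for titrations). Screen compounds were pin-transferred to 100 μM final, 1% DMSO. Excitation 635 nm, emission 667 nm; G-factor from probe-only wells. Percent inhibition was normalised to DMSO and to unlabeled dT20 or 100 μM primuline controls.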

NS3h helicase = target: T2, NS3h helicase (Hepatitis C virus genotype 1b, UniProt Q9WMX2); experiment: Molecular beacon-based helicase; type: biochemical, hepatitis C virus genotype 1b (con1); conditions: IC50 Helicase (DNA unwinding), Figure 7B, no DTT
T2 sequence (Q9WMX2 1190-1657 limits assumed): T1 sequence (Q9WMX2 1190-1657 limits assumed)

NS3 ATPase = target: T3, NS3 ATPase (Hepatitis C virus genotype 1b, UniProt Q9WMX2); experiment: ATPase assay; type: biochemical, hepatitis C virus genotype 1b (con1); conditions: Figure 7B
T3 sequence (Q9WMX2 1190-1657 limits assumed): T1 sequence (Q9WMX2 1190-1657 limits assumed)

[3] = target: NS3 protease (scNS3-NS4A) (Hepatitis C virus, UniProt Q9WMX2); experiment: Protease assay; type: biochemical; conditions: even at the highest concentrations tested
Procedure, shortened: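 Full-length single-chain NS3-4A at 10 nM, in kit HCV protease buffer without DTT with 5% DMSO, cleaving a 5-carboxyfluorescein-labelled peptide substrate; fluorescence read at 520 nm. Test compound was run as a 7-point two-fold dilution series from 100 μM, in duplicate.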

NS3h = target: T4, NS3h (Hepatitis C virus genotype 1b, UniProt Q9WMX2); experiment: ESI mass spectrometry of ebselen-treated NS3h; parameters: species or system hepatitis C virus genotype 1b (con1); conditions: 100 μM ebselen, 1 h, RT
T4 sequence (Q9WMX2 1190-1657 limits assumed): T1 sequence (Q9WMX2 1190-1657 limits assumed)
Procedure, shortened: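 Con1 NS3h was incubated 1 h at RT with 100 μM test compound in 10 mM ammonium acetate pH 7.5, 1% DMSO. It was dialysed against 10 mM ammonium acetate (three changes) and diluted to 0.15 mg/mL in 50:50 acetonitrile/water, 0.2% formic acid. Nano-ESI Q-TOF, positive mode, 3 kV, 0.7 μL/min, 10 min acquisition, compared with untreated and DMSO-treated protein.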

NS3h_1b(con1) C279S = target: T5, NS3h_1b(con1) C279S (Hepatitis C virus genotype 1b, UniProt Q9WMX2, C1305S); experiment: DNA binding, ATP hydrolysis and DNA unwinding assays with C279S NS3h; type: biochemical, hepatitis C virus genotype 1b (con1); conditions: DNA binding, ATP hydrolysis, DNA unwinding
T5 sequence (Q9WMX2 1190-1657 C1305S limits assumed): T1 sequence (Q9WMX2 1190-1657 limits assumed) with C116S

NS3h_1b(con1) C289S = target: T6, NS3h_1b(con1) C289S (Hepatitis C virus genotype 1b, UniProt Q9WMX2, C1315S); experiment: DNA binding, ATP hydrolysis and DNA unwinding assays with C289S NS3h; type: biochemical, hepatitis C virus genotype 1b (con1); conditions: DNA binding, ATP hydrolysis, DNA unwinding
T6 sequence (Q9WMX2 1190-1657 C1315S limits assumed): T1 sequence (Q9WMX2 1190-1657 limits assumed) with C126S

[4] = system: HCV genotype 2a isolate (JFH1); conditions: 20 μM of each compound; ref Gastaminza et al.[9]; cited from earlier work

Chain of E. coli SSB (P0AGE0 2-178 limits assumed): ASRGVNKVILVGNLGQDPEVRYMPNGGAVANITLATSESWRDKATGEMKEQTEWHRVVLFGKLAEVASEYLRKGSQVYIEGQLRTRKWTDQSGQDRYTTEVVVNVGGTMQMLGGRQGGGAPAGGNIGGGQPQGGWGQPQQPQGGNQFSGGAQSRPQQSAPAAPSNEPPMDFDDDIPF

For `O=c1c2ccccc2[se]n1-c1ccccc1` [Ebselen, 2-phenyl-1,2-benzisoselenazol-3(2H)-one], the “reversibility of NS3h inhibition” value (HCV NS3h [1]; 10 μM NS3h treated with 10 μM ebselen for 1 h, then diluted to <0.1 μM ebselen) was “reversible”, the “NS3h (% I): percent inhibition of NS3h binding to Cy5-dT15” value (HCV NS3h [1]) was 99% and the “NS3h (% I): percent inhibition of NS3h binding to Cy5-dT15” value (HCV NS3h [1]; listed as ebselen) was “more than 50%”. For the same compound, the IC50 (HCV NS3h [1]; IC50 DNA (Cy5-dT15–NS3h complex), Figure 1C titration, n = 3) was ~1000 nM, the “reversibility of NS3h inhibition” value (HCV NS3h [1]; NS3h incubated with 100 μM ebselen, then dialysis) was “irreversible” and the IC50 (HCV NS3h [2]) was ~1000 nM. For the same compound, the “effect on SSB binding to DNA or RNA” value (E. coli SSB; Cy5-dT15 or Cy5-rU15, Figure 1D titration) was “no effect; also recorded: did not inhibit”, the inhibition at 100 µM (E. coli SSB; read-out: SSB (% I): percent inhibition of SSB binding to Cy5-dT15) was 3% and the IC50 (NS3h helicase) was ~1000 nM. For the same compound, the IC50 (NS3 ATPase) was ~1000 nM, the “effect on NS3 protease activity (peptide cleavage by full-length NS3)” value [3] was “no effect” and the “number of ebselens bound to NS3h (covalent adducts)” value (NS3h) was 14. The “sensitivity to ebselen inhibition compared with wild type” value (NS3h_1b(con1) C279S) was “neither protein was more or less sensitive”, the “sensitivity to ebselen inhibition compared with wild type” value (NS3h_1b(con1) C289S) was “neither protein was more or less sensitive” and the “HCV (% I): percent inhibition of HCV replication in cells” value [4] was 83%.
